# Data reported in ChEMBL document CHEMBL5058577, “EUbOPEN Chemogenomics Library 2 (Multiplex)” (2022).
# Test system: Fibroblast
# Test: Multiplex assay against human fibroblast
# Type: toxicity, cell-based
# Method in brief: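 Cells stained live at seeding with Hoechst33342, BioTracker Green Microtubule Cytoskeleton Dye, MitoTracker Red and Annexin V Alexa Fluor 680 were imaged on a CQ1 microscope at 37°C and 5% CO2 after compound addition. Their classification by CellPathfinder machine-learning gating ran from Hoechst high-intensity objects versus normal cells, to healthy, pyknosed or fragmented nuclei among normal cells, to mitotic or apoptotic among pyknosed cells. Tubulin, mitochondrial-mass and membrane-permeability phenotypes are per cents of healthy-nucleus cells.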
# [1] = 12 h, 1 µM, compound concentration 1 uM, replicate 1
# [2] = 12 h, 1 µM, compound concentration 1 uM, replicate 2
# [3] = 12 h, 10 µM, compound concentration 10 uM, replicate 1
# [4] = 12 h, 10 µM, compound concentration 10 uM, replicate 2
# [5] = 24 h, 1 µM, compound concentration 1 uM, replicate 1
# [6] = 24 h, 1 µM, compound concentration 1 uM, replicate 2
# [7] = 24 h, 10 µM, compound concentration 10 uM, replicate 1
# [8] = 24 h, 10 µM, compound concentration 10 uM, replicate 2
# [9] = 48 h, 1 µM, compound concentration 1 uM, replicate 1
# [10] = 48 h, 1 µM, compound concentration 1 uM, replicate 2
# [11] = 48 h, 10 µM, compound concentration 10 uM, replicate 1
# [12] = 48 h, 10 µM, compound concentration 10 uM, replicate 2
smiles,measurement,setting,value
COc1ccc2[nH]c(I)c(CCNC(C)=O)c2c1 [IODOMELATONIN],Population Apoptotic (%),[1],53%
same,Population Fragmented Nuclei (%),[1],15%
same,Population Healthy Nuclei (%),[1],64%
same,Population Hoechst High Intensity Objects (%),[1],2%
same,Population Membrane Permeable-Phenotype (%),[1],4%
same,Population Mitochondria Different-Phenotype (%),[1],4%
same,Population Mitotic Cells (%),[1],46%
same,Population Normal (%),[1],97%
same,Population Pyknosed Nuclei (%),[1],19%
same,Population Tubulin-Different-Phenotype (%),[1],28%
same,Total Cell Count,[1],137
same,Population Apoptotic (%),[2],32%
same,Population Fragmented Nuclei (%),[2],23%
same,Population Healthy Nuclei (%),[2],60%
same,Population Hoechst High Intensity Objects (%),[2],5%
same,Population Membrane Permeable-Phenotype (%),[2],7%
same,Population Mitochondria Different-Phenotype (%),[2],3%
same,Population Mitotic Cells (%),[2],68%
same,Population Normal (%),[2],94%
same,Population Pyknosed Nuclei (%),[2],15%
same,Population Tubulin-Different-Phenotype (%),[2],33%
same,Total Cell Count,[2],173
same,Population Apoptotic (%),[3],35%
same,Population Fragmented Nuclei (%),[3],14%
same,Population Healthy Nuclei (%),[3],64%
same,Population Hoechst High Intensity Objects (%),[3],2%
same,Population Membrane Permeable-Phenotype (%),[3],2%
same,Population Mitochondria Different-Phenotype (%),[3],6%
same,Population Mitotic Cells (%),[3],64%
same,Population Normal (%),[3],97%
same,Population Pyknosed Nuclei (%),[3],21%
same,Population Tubulin-Different-Phenotype (%),[3],20%
same,Total Cell Count,[3],148
same,Population Apoptotic (%),[4],30%
same,Population Fragmented Nuclei (%),[4],38%
same,Population Healthy Nuclei (%),[4],44%
same,Population Hoechst High Intensity Objects (%),[4],3%
same,Population Membrane Permeable-Phenotype (%),[4],5%
same,Population Mitochondria Different-Phenotype (%),[4],0%
same,Population Mitotic Cells (%),[4],69%
same,Population Normal (%),[4],96%
same,Population Pyknosed Nuclei (%),[4],17%
same,Population Tubulin-Different-Phenotype (%),[4],43%
same,Total Cell Count,[4],157
same,Population Apoptotic (%),[5],62%
same,Population Fragmented Nuclei (%),[5],16%
same,Population Healthy Nuclei (%),[5],63%
same,Population Hoechst High Intensity Objects (%),[5],0%
same,Population Membrane Permeable-Phenotype (%),[5],0%
same,Population Mitochondria Different-Phenotype (%),[5],7%
same,Population Mitotic Cells (%),[5],37%
same,Population Normal (%),[5],99%
same,Population Pyknosed Nuclei (%),[5],20%
same,Population Tubulin-Different-Phenotype (%),[5],27%
same,Total Cell Count,[5],134
same,Population Apoptotic (%),[6],57%
same,Population Fragmented Nuclei (%),[6],26%
same,Population Healthy Nuclei (%),[6],57%
same,Population Hoechst High Intensity Objects (%),[6],5%
same,Population Membrane Permeable-Phenotype (%),[6],6%
same,Population Mitotic Cells (%),[6],42%
same,Population Normal (%),[6],94%
same,Population Pyknosed Nuclei (%),[6],15%
same,Population Tubulin-Different-Phenotype (%),[6],39%
same,Total Cell Count,[6],176
same,Population Apoptotic (%),[7],35%
same,Population Fragmented Nuclei (%),[7],16%
same,Population Healthy Nuclei (%),[7],58%
same,Population Hoechst High Intensity Objects (%),[7],2%
same,Population Membrane Permeable-Phenotype (%),[7],1%
same,Population Mitochondria Different-Phenotype (%),[7],4%
same,Population Mitotic Cells (%),[7],64%
same,Population Normal (%),[7],97%
same,Population Pyknosed Nuclei (%),[7],24%
same,Population Tubulin-Different-Phenotype (%),[7],30%
same,Total Cell Count,[7],143
same,Population Apoptotic (%),[8],24%
same,Population Fragmented Nuclei (%),[8],38%
same,Population Healthy Nuclei (%),[8],41%
same,Population Hoechst High Intensity Objects (%),[8],4%
same,Population Membrane Permeable-Phenotype (%),[8],10%
same,Population Mitochondria Different-Phenotype (%),[8],1%
same,Population Mitotic Cells (%),[8],75%
same,Population Normal (%),[8],95%
same,Population Pyknosed Nuclei (%),[8],20%
same,Population Tubulin-Different-Phenotype (%),[8],40%
same,Total Cell Count,[8],149
same,Population Apoptotic (%),[9],76%
same,Population Fragmented Nuclei (%),[9],16%
same,Population Healthy Nuclei (%),[9],64%
same,Population Hoechst High Intensity Objects (%),[9],3%
same,Population Membrane Permeable-Phenotype (%),[9],0%
same,Population Mitochondria Different-Phenotype (%),[9],4%
same,Population Mitotic Cells (%),[9],23%
same,Population Normal (%),[9],96%
same,Population Pyknosed Nuclei (%),[9],18%
same,Population Tubulin-Different-Phenotype (%),[9],22%
same,Total Cell Count,[9],147
same,Population Apoptotic (%),[10],42%
same,Population Fragmented Nuclei (%),[10],30%
same,Population Healthy Nuclei (%),[10],55%
same,Population Hoechst High Intensity Objects (%),[10],4%
same,Population Membrane Permeable-Phenotype (%),[10],5%
same,Population Mitochondria Different-Phenotype (%),[10],0%
same,Population Mitotic Cells (%),[10],57%
same,Population Normal (%),[10],95%
same,Population Pyknosed Nuclei (%),[10],13%
same,Population Tubulin-Different-Phenotype (%),[10],40%
same,Total Cell Count,[10],163
same,Population Apoptotic (%),[11],60%
same,Population Fragmented Nuclei (%),[11],29%
same,Population Healthy Nuclei (%),[11],56%
same,Population Hoechst High Intensity Objects (%),[11],7%
same,Population Membrane Permeable-Phenotype (%),[11],1%
same,Population Mitochondria Different-Phenotype (%),[11],1%
same,Population Mitotic Cells (%),[11],40%
same,Population Normal (%),[11],92%
same,Population Pyknosed Nuclei (%),[11],13%
same,Population Tubulin-Different-Phenotype (%),[11],22%
same,Total Cell Count,[11],159
same,Population Apoptotic (%),[12],38%
same,Population Fragmented Nuclei (%),[12],48%
same,Population Healthy Nuclei (%),[12],38%
same,Population Hoechst High Intensity Objects (%),[12],2%
same,Population Membrane Permeable-Phenotype (%),[12],10%
same,Population Mitochondria Different-Phenotype (%),[12],5%
same,Population Mitotic Cells (%),[12],61%
same,Population Normal (%),[12],98%
same,Population Pyknosed Nuclei (%),[12],12%
same,Population Tubulin-Different-Phenotype (%),[12],57%
same,Total Cell Count,[12],150
